# Experimental data gathered from unrelated publications.
# Lines come from different studies, so protocols differ.
# PLEKHA3: PLEKHA3 (Homo sapiens, UniProt Q9HB20)
# Fibroblast growth factor 14: Fibroblast growth factor 14 (Homo sapiens, UniProt Q92915)
# MAPK14: Mitogen-activated protein kinase 14 (MAPK14, Homo sapiens, UniProt Q16539)
# ADRA2C: Alpha-2C adrenergic receptor (ADRA2C, Homo sapiens, UniProt P18825)
Structure (SMILES),target,read-out,action,technique,quantity,value
CCOc1ccc(-c2cc(C(=O)O)c(-c3ccc(Cl)cc3)o2)cc1,PLEKHA3,ligand displacement,,FP,Ki,550 nM
Cc1cccc(NC(=O)Cn2cc(CO)c3ccccc32)c1,Fibroblast growth factor 14,binding,,SPR,Kd,1900 nM
CCOc1ccccc1C(=O)CC(SCc1ccc(Cl)cc1)C(=O)O (stereo not drawn),PLEKHA3,ligand displacement,,FP,Ki,7800 nM
c1ccc(-c2n[nH]cc2-c2ccncc2)nc1,MAPK14,enzyme activity,inhibitor,ADP detection,IC50,4500 nM
Cc1cc(Oc2ncccc2CN2CCN(c3cccc(F)c3)CC2)ccc1-c1c(C)c(=O)[nH]c(=O)n1C,ADRA2C,ligand displacement,,radioligand,Ki,20 nM
c1coc(-c2n[nH]cc2-c2ccnc3ccccc23)c1,MAPK14,enzyme activity,inhibitor,ADP detection,IC50,1800 nM
CC(=O)Nc1ccc(Oc2ccc3c(c2)C(=O)N(c2cc(C)ccc2C)C3=O)cc1,Fibroblast growth factor 14,binding,,SPR,Kd,13600 nM
CCOc1ccc(C(=O)CC(SCc2ccc(OC)cc2)C(=O)O)cc1 (stereo not drawn),PLEKHA3,ligand displacement,,FP,Ki,27000 nM
CC(C)=CC[C@@H](O)C1=CC(=O)c2c(O)ccc(O)c2C1=O,"Interleukin-6 (IL6, Homo sapiens, UniProt P05231)",binding,,BLI,Kd,910 nM
Cc1cc(Oc2ncccc2CN2CCN(c3ccccc3)CC2)ccc1-c1c(C)c(=O)[nH]c(=O)n1C,ADRA2C,ligand displacement,,radioligand,Ki,11.5 nM
CCOc1ccc(C(=O)CC(SCc2ccc(Cl)cc2)C(=O)OC)cc1 (stereo not drawn),PLEKHA3,ligand displacement,,FP,Ki,17300 nM
Cc1cc(Oc2ncccc2CN2CCN(c3ccc(Br)cc3)CC2)ccc1-c1c(C)c(=O)[nH]c(=O)n1C,ADRA2C,ligand displacement,,radioligand,Ki,76.1 nM
O=c1cc(-c2ccc([N+](=O)[O-])cc2)[nH]c2c(-c3ccc(Cl)cc3)c(Cc3ccccc3)nn12,Fibroblast growth factor 14,binding,,SPR,Kd,940 nM
Cc1cc(Oc2ncccc2CN2CCN(C(c3ccccc3)c3ccccc3)CC2)ccc1-c1c(C)c(=O)[nH]c(=O)n1C,ADRA2C,ligand displacement,,radioligand,Ki,137 nM
CCOc1ccc(C(=O)CC(SCc2ccc(Br)cc2)C(=O)O)cc1 (stereo not drawn),PLEKHA3,ligand displacement,,FP,Ki,18600 nM
